{"source": "the EternaBench riboswitch data", "tested_on": "MS2 coat protein", "experiment": "apparent Kd, MS2 coat protein; higher = weaker binding; RNA-MaP array; FMN 200 µM where present", "how_it_was_run": "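In 100 mM Tris-HCl pH 7.5, 80 mM KCl, 4 mM MgCl2, BSA, DTT, yeast tRNA and Tween-20, SNAP-549-labelled MS2 coat protein was titrated from 0.7 or 1.5 nM, doubling to 3 µM, over designs transcribed by stalled E. coli RNA polymerase on Illumina sequencing-chip clusters. This was done first without ligand, then with ligand held constant. After green signal was normalised to red-channel RNA signal and control-cluster median Fmax, the apparent Kd was taken as the median of filtered per-cluster binding-curve fits.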", "key": {"[1]": {"conditions": "designed as: ON switch for flavin mononucleotide, no ligand"}, "[2]": {"conditions": "ligand present: flavin mononucleotide, designed as: ON switch for flavin mononucleotide"}, "[3]": {"conditions": "designed as: OFF switch for flavin mononucleotide, no ligand"}, "[4]": {"conditions": "ligand present: flavin mononucleotide, designed as: OFF switch for flavin mononucleotide"}}}
{"sequence": "AUACUCAUGUAAGGAUAUGCAGCCGAAACGGCUGCAGAAGGUACUAUAAUACAUGAGGAUCACCCAUGUCAAAAUAAACUAGUU", "values": [{"measurement": "apparent Kd", "setting": "[1]", "value": 155, "unit": "nM"}, {"measurement": "apparent Kd", "setting": "[2]", "value": 36.5, "unit": "nM"}]}
{"sequence": "UGGUACUAGGGAGGAUAUGGUAAGAUACAUGAGGAUCACCCAUGUUUAAGAAUGCCGAGAGGCAACUAGAAGGCCCUAGUACCU", "values": [{"measurement": "apparent Kd", "setting": "[1]", "value": 6.47, "unit": "nM"}, {"measurement": "apparent Kd", "setting": "[2]", "value": 5.04, "unit": "nM"}]}
{"sequence": "CUAAAUCAUGUAGGAUAUGCAUGGCGAAGCUACGCAGAAGGACAUGAGGAUCACCCAUGUCAGAACGUCUGCGUUCAGACGUUG", "values": [{"measurement": "apparent Kd", "setting": "[3]", "value": 17.7, "unit": "nM"}, {"measurement": "apparent Kd", "setting": "[4]", "value": 58, "unit": "nM"}]}
{"sequence": "AUUUUAAUAUAGGAUAUCGAAAUUAUUAUUUAACGAGAAGGAUGAACAUGAGGAUCACCCAUGUGGUAUCAUGG", "values": [{"measurement": "apparent Kd", "setting": "[3]", "value": 223, "unit": "nM"}, {"measurement": "apparent Kd", "setting": "[4]", "value": 204, "unit": "nM"}]}
{"sequence": "UCCUUGUCCUGAGGAUAUCCGCGGUUCCCAAAAGGAGAAGGCAGGACAUGAGGAUCACCCAUGUACCCAGAAAACGUGCAGAGU", "values": [{"measurement": "apparent Kd", "setting": "[3]", "value": 36.8, "unit": "nM"}, {"measurement": "apparent Kd", "setting": "[4]", "value": 313, "unit": "nM"}]}
{"sequence": "CAGAAGUCAGGAUAUCCAUGGCGGCACUUGCGUGGUGGCGUGGAGAAGGGACAUGAGGAUCACCCAUGUAAAGC", "values": [{"measurement": "apparent Kd", "setting": "[3]", "value": 57.4, "unit": "nM"}, {"measurement": "apparent Kd", "setting": "[4]", "value": 45.3, "unit": "nM"}]}
{"sequence": "CAUUAAUUCAUUAUAUUAAUUUUACAGGAUAUGUAACAUGAGGAUCACCCAUGUAUUCAAGGUUAACAGAAGGGUAUAUCUAGU", "values": [{"measurement": "apparent Kd", "setting": "[3]", "value": 18.2, "unit": "nM"}, {"measurement": "apparent Kd", "setting": "[4]", "value": 14, "unit": "nM"}]}
{"sequence": "GCACGGUAUGUAGGAUAUGCAUAGCAUUGCUAUGCAGAAGGACAUGAGGAUCACCCAUGUAUGUAUUCCAUAUAUUUCCCGUGC", "values": [{"measurement": "apparent Kd", "setting": "[3]", "value": 5.55, "unit": "nM"}, {"measurement": "apparent Kd", "setting": "[4]", "value": 5.87, "unit": "nM"}]}
{"sequence": "CUGGUGUGAGGAUAUCAGGACACGCCCGCGGACGUGUCAAAUGAGAAGGCACAUGAGGAUCACCCAUGUGGGAC", "values": [{"measurement": "apparent Kd", "setting": "[3]", "value": 33.4, "unit": "nM"}, {"measurement": "apparent Kd", "setting": "[4]", "value": 166, "unit": "nM"}]}
{"sequence": "AUACUCGUUGUGAGGAUAUCGUUUUCGUCACGGAUCGAGAAGGCACAUGAGGAUCACCCAUGUUUGACGUGAAU", "values": [{"measurement": "apparent Kd", "setting": "[3]", "value": 17.1, "unit": "nM"}, {"measurement": "apparent Kd", "setting": "[4]", "value": 44.3, "unit": "nM"}]}
{"sequence": "CUGAUGUGAGGAUAUCGGGCUACAGGACUGCUGCUAGCAAACGAGAAGGCACAUGAGGAUCACCCAUGUGAGAG", "values": [{"measurement": "apparent Kd", "setting": "[3]", "value": 18.1, "unit": "nM"}, {"measurement": "apparent Kd", "setting": "[4]", "value": 25.4, "unit": "nM"}]}
{"sequence": "CAUCUAUUUAGAGGAUAUGGUGACGAAAAGCUACCAGAAGGCUAAGUACAUGAGGAUCACCCAUGUGCGUGGGCGCUUAGGGUC", "values": [{"measurement": "apparent Kd", "setting": "[3]", "value": 9.93, "unit": "nM"}, {"measurement": "apparent Kd", "setting": "[4]", "value": 47.8, "unit": "nM"}]}
{"sequence": "UUCAUCAAUGAAGGAUAUCUAUAUCCAACAUGAGGAUCACCCAUGUUGAGGAUCACCUAUGUAAAGGAGAAGGUUAAUAUAACU", "values": [{"measurement": "apparent Kd", "setting": "[1]", "value": 6.83, "unit": "nM"}, {"measurement": "apparent Kd", "setting": "[2]", "value": 6.32, "unit": "nM"}]}
{"sequence": "CACACCGUAGGAGGAUAUCCCUGGACAUGAGGAUCACCCAUGUUUAGCCCGUCCUCAUGUUAGUCGGAGAAGGCCUAGUGGUCG", "values": [{"measurement": "apparent Kd", "setting": "[3]", "value": 36.7, "unit": "nM"}, {"measurement": "apparent Kd", "setting": "[4]", "value": 37.6, "unit": "nM"}]}
{"sequence": "AUCAGCUCGUCAGGAUAUACGUCACAGCGUCAGCAGUGUGGUAAGAUCACAUGAGGAUCACCCAUGUAGAAGGGACGAGCUGAU", "values": [{"measurement": "apparent Kd", "setting": "[3]", "value": 16.8, "unit": "nM"}, {"measurement": "apparent Kd", "setting": "[4]", "value": 223, "unit": "nM"}]}
{"sequence": "ACAUUGAUUGUGAGGAUAUCGAUGUGAUGGUAUGUCGAGAAGGCACAUGAGGAUCACCCAUGUGGGUGUGGGCA", "values": [{"measurement": "apparent Kd", "setting": "[3]", "value": 259, "unit": "nM"}, {"measurement": "apparent Kd", "setting": "[4]", "value": 292, "unit": "nM"}]}
{"sequence": "AGUACUCCAGAAGGAUAUGCAUCGGUGGAUGUCCUUAGGCGGACGGUCACAUGAGGAUCACCCAUGUAGAAGGUCUGGGAGCCG", "values": [{"measurement": "apparent Kd", "setting": "[3]", "value": 39.8, "unit": "nM"}, {"measurement": "apparent Kd", "setting": "[4]", "value": 238, "unit": "nM"}]}
{"sequence": "CCACUGUCAGGAUAUCGUGCAUAAGCGAUUACAUUUAUGUGCGAGAAGGGACAUGAGGAUCACCCAUGUAAUCG", "values": [{"measurement": "apparent Kd", "setting": "[3]", "value": 528, "unit": "nM"}, {"measurement": "apparent Kd", "setting": "[4]", "value": 368, "unit": "nM"}]}
{"sequence": "GAGUCACGAAUAAUAAUAAGAUCUACAUGAGGAUCACCCAUGUAGGAUAUGCAGUGGAAUACACUGCAGAAGGACAUACGUGAC", "values": [{"measurement": "apparent Kd", "setting": "[3]", "value": 14, "unit": "nM"}, {"measurement": "apparent Kd", "setting": "[4]", "value": 17.5, "unit": "nM"}]}
{"sequence": "CAUGUCCUCACAGGAUAUGCUGGACUUUGUCCAGCAGAAGGGUGUUAACAUGAGGAUCACCCAUGUGGACAUGAUAUAUUUAAG", "values": [{"measurement": "apparent Kd", "setting": "[1]", "value": 757, "unit": "nM"}, {"measurement": "apparent Kd", "setting": "[2]", "value": 66.2, "unit": "nM"}]}
{"sequence": "CGCUCAAUAUAUAAGGAAAGAAUCAGAAGGCGUUACAUGAGGAUCACCCAUGUUUUGUAUAGUAACGAGGAUAUGAUAUGAGCG", "values": [{"measurement": "apparent Kd", "setting": "[3]", "value": 17.9, "unit": "nM"}, {"measurement": "apparent Kd", "setting": "[4]", "value": 15.3, "unit": "nM"}]}
{"sequence": "UCGUAUAAGGGCAUUACACAUGAGGAUCACCCAUGUACGUUAGAGGAUAUGCAUUCCAGUCGAACGUAGAAGGCUAGAGAAGGG", "values": [{"measurement": "apparent Kd", "setting": "[3]", "value": 118, "unit": "nM"}, {"measurement": "apparent Kd", "setting": "[4]", "value": 117, "unit": "nM"}]}
{"sequence": "CAGUACUGAGGAUAUACAUGAGGAUCACCCAUGUGUUCCAGCUAGGAAACUAGCAAAAUUAGAAGGCAGUACUG", "values": [{"measurement": "apparent Kd", "setting": "[3]", "value": 11.7, "unit": "nM"}, {"measurement": "apparent Kd", "setting": "[4]", "value": 20.7, "unit": "nM"}]}
